Shown are actives, neighbours in structure and some others; about 5.2% of the full set was active somewhere.
WNV NS2B-NS3 inh: WNV NS2B-NS3 proteinase inhibition | P06935 | WNV NS2B-NS3 protease, fluorogenic substrate Ex360/Em465; active compounds read low | z-score (no concentration beside the values) | 65,000 compounds, 0.18% hits; in the data active = z-score below about -3
Target sequence (P06935 1371-1501 limits assumed): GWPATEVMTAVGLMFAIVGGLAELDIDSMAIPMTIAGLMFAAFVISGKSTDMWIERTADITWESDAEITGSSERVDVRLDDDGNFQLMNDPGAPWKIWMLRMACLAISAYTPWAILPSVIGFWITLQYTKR
Target sequence (P06935 1502-1679 limits assumed): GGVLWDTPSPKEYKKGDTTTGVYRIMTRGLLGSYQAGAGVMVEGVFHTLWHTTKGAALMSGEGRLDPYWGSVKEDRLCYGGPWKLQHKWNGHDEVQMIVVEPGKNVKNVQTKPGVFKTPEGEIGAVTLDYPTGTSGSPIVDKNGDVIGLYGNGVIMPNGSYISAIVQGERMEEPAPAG
Ecoli tolC: E. coli tolC mutant growth inhibition. 65,000 compounds, 2.2% hits. E. coli BW25113 tolC mutant growth, OD615. AID 573. growth inhibition, % at 10 µM (by protocol);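 active = growth inhibition at or above a cutoff equal to the mean over every tested compound plus 3 SD, cut at about 60% in these data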;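 note: growth measured after 20 h incubation at 37 °C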
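Test system: tolC-deleted E. coli BW25113 | Medium: LB with kanamycin 50 µg/mL | Compound dosing: Single concentration, 10 µM final per compound | Schedule: 37 °C, 20 h exposure | Measured by: OD at 615 nm | Evaluation: Percent growth inhibition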
AP complement: alternative pathway complement inhibition, orthogonal assay; Human serum alternative complement pathway, LPS-coated ELISA, C3 deposition; tested in compound mixtures; inhibition, % at 5 µM; AID 1235; 62,000 compounds, 0.08% hits;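 active = inhibition above 30% in each of the two pooled mixtures holding the compound, so the lower value exceeds 30%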
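Test system: human serum complement alternative pathway, C3 deposition onto LPS / Medium: Mg2+-EGTA GVB++ buffer containing human serum at 1:15 dilution / Probe or stimulus: Plate-bound LPS / Times: 1 h at 37 °C / Signal: ELISA with HRP anti-human C3 antibody, TMB substrate, absorbance 450 nm / Measure: percent inhibition / Repeats: two pool placements per compound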
M1 antag: blocks the rat M1 muscarinic receptor response to acetylcholine. P08482. CHO-M1 cells, Fluo-4 calcium, ACh EC80 antagonist mode; active compounds read low. B-score at 10 µM. 64,000 compounds, 3.4% hits;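 active = calcium fluorescence response, raw or row-and-column corrected B-score, differing from the plate sample mean either way at a set confidence level, mostly lower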
E coli WT exp: E. coli BW25113 growth inhibition, expanded screen; OD600 absorbance; growth inhibition, % at 100 µM; 98,000 compounds, 0.15% hits;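 active = growth inhibition above about 50% at one test dose, limit read from the data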;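 note: growth measured after 20 h incubation at 37 °C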
M1 ag: activates the M1 muscarinic receptor. CHO-M1 cells, Fluo-4 calcium fluorescence, agonist mode; active compounds read high. B-score at 10 µM. 64,000 compounds, 3% hits;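 active = fluorescence rise, raw or as B-score row- and column-corrected plate score, outside the 99.7% band of its plate's samples, either direction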
M1 antag conf: confirmation of rat M1 muscarinic receptor antagonists | shares compounds with M1 antag | 1,700 compounds, 43% hits | calcium response (max-min fluorescence) at 10 µM | CHO-M1 cells, Fluo-4 calcium, ACh EC80 antagonism; active compounds read low;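 active = calcium response below the same-plate mean of wells given acetylcholine alone at its 80%-effect dose, minus 3 SD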
mGluR4 antag: selectivity test for M1 antagonists: human mGluR4 receptor. shares compounds with M1 antag. CHO-mGluR4 calcium flux, Fluo-4 fluorescence, glutamate EC80; active compounds read low. fluorescence response (max-min) at 10 µM. 1,700 compounds, 0.9% hits. AID 678;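 active = fluorescence response below the plate's average for near-maximal glutamate wells, less 3 SD of those wells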;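 note: raw unnormalized fluorescence span taken in the window right after glutamate addition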
Hits are given with their value; i = inactive; nt = no result shown.

SMILES	WNV NS2B-NS3 inh	Ecoli tolC	AP complement	M1 antag	E coli WT exp	M1 ag	M1 antag conf	mGluR4 antag
CCOc1ccc(-n2cc(C(=O)N3CCCCCC3)c3cc(OC)c(OC)cc3c2=O)cc1	i	i	i	i	i	i	nt	nt
CCOC(=O)c1cnc(-n2nc(C)cc2C)nc1NCc1ccccc1	i	100	i	-4.3	i	i	405	i
Cc1cc(-n2ccc(=O)[nH]c2=O)nc(-c2ccccc2)n1	i	i	i	i	i	i	nt	nt
C/C(Cn1nc([N+](=O)[O-])cc1C)=N\NC(=O)c1cccc(Br)c1	nt	nt	nt	nt	i	nt	nt	nt
COC(=O)c1ccccc1NC(=O)N1CCN(C/C=C/c2ccccc2)CC1	i	i	i	-4.1	i	i	i	i
Cc1ccc(-c2nn(CC(=O)NCCN3CCOCC3)c(=O)c3ccccc23)cc1	i	i	i	-2.53	i	i	i	i
O=C(CSc1nc2cc(Cl)ccc2s1)NC(=O)NCc1ccco1	i	i	i	-2.1	i	i	i	i
O=C(c1cccc(Cl)c1)N1CCN(Cc2ccccc2F)CC1	i	i	i	i	i	i	nt	nt
CCCN1Cc2cccc(C(=O)Nc3ccc(N4CCN(CC)CC4)cc3)c2C1=O	i	i	i	-1.66	nt	i	354	i
O=C(C[n+]1cc2ccccc2c2ccccc21)c1ccccc1	nt	nt	nt	nt	i	nt	nt	nt
Cn1cnnc1SCc1ccc(C(=O)n2ncc(C#N)c2N)cc1	i	i	i	-3.6	i	i	i	i
Cc1nc2ccccc2c(=O)n1NC(=O)c1ccccc1Cl	i	i	i	i	i	i	nt	nt
CS(=O)(=O)N1CCN(C(=O)C2c3ccccc3Oc3ccccc32)CC1	i	i	i	-2.21	i	i	365	i
CCOc1ccc(-c2nc(CSCC(=O)NCc3ccco3)c(C)o2)cc1	i	i	i	i	i	i	nt	nt
Cc1ccc(N2CC(C(=O)NCC3CCCO3)CC2=O)cc1Cl (stereo not given)	i	i	i	i	i	i	nt	nt
Cc1cc(C(=O)CSc2nncs2)c(C)n1-c1ccc2c(c1)OCO2	i	i	i	-4.18	i	i	403	i
CCc1cc2c(NCCN3CCCCC3)ncnc2s1	i	i	i	-4.3	i	i	534	i
Cc1onc(-c2c(F)cccc2Cl)c1C(=O)NCc1ccco1	i	i	i	i	i	i	nt	nt
Cc1c(NC(=O)CSc2ccc3c(c2)OCCO3)c(=O)n(-c2ccccc2)n1C	i	i	i	i	i	i	nt	nt
Cc1ccc2nc(NC3=NCN(C4CCCCC4)CN3)nc(C)c2c1	i	i	i	i	nt	i	nt	nt
C=CCNC(=O)C(C#N)c1nc2ccccc2nc1N1CCCCCC1 (stereo not given)	i	i	i	-2.76	i	i	i	i
C=CCOC(=O)c1sc(N2C(=O)c3oc4ccccc4c(=O)c3C2c2ccco2)nc1C (stereo not given)	i	i	i	i	nt	i	nt	nt
CC(=O)Nc1ccc(S(=O)(=O)n2nc(C)cc2C)cc1	i	i	i	i	i	i	nt	nt
CC1=CC(C)(C)N=C(Nc2ccc(C)cc2)S1	i	i	i	-5	i	i	275	i
Cc1ccc(/C=[N+](/[O-])C2SC(=S)N(C)C2(C)C)cc1 (stereo not given)	nt	nt	nt	nt	i	nt	nt	nt
SMILES	WNV NS2B-NS3 inh	Ecoli tolC	AP complement	M1 antag	E coli WT exp	M1 ag	M1 antag conf	mGluR4 antag
COc1ccc(S(=O)(=O)N(CCc2ccccc2)CC(=O)O)cc1C	nt	nt	nt	nt	i	nt	nt	nt
O=C(NC1CCCCC1)c1ccc(S(=O)(=O)NCc2ccco2)cc1	i	i	i	-2.4	i	i	i	i
CCCCC(CCC(=O)Nc1ccc(C(=O)OC)cc1)C(=O)O (stereo not given)	i	i	nt	i	i	i	nt	nt
CCNS(=O)(=O)c1cc(OC)ccc1OC	nt	nt	nt	nt	i	nt	nt	nt
Cc1ccc(Cn2c(CN3CC(C)OC(C)C3)nc3c2c(=O)[nH]c(=O)n3C)cc1 (stereo not given)	i	i	i	-5.2	i	i	i	i
Cc1[nH]c(=O)c(C#N)c2c1CSC(C)(C)C2	nt	nt	nt	nt	i	nt	nt	nt
NC(=O)C1(N2CCCCC2)CCN(C(=O)CSc2nc(C(F)(F)F)cc(=O)[nH]2)CC1	i	i	i	-3.5	i	i	i	i
O=c1n(-c2ccccc2)c(=O)n(Cc2ccccn2)n1Cc1ccccn1	i	i	i	i	i	i	nt	nt
